In ChEMBL document CHEMBL2046339, “Synthesis and evaluation of novel tropane derivatives as potential PET imaging agents for the dopamine transporter” (Bioorg Med Chem Lett, 2012):

Experiments:
[1] = biological target: T1, Sodium-dependent dopamine transporter (Homo sapiens, UniProt Q01959); experiment: Displacement of [125I]IPT from DAT overexpressed in LLC-PK1 cell membrane by competitive binding assay
[2] = test system: Bone; experiment: Biodistribution in Sprague-Dawley rat bone at 30 uCi, iv measured after 30 mins by gamma counting; type: ADME, organism-based, Bone element; conditions: in vivo, 0.5 h
Method in brief: (§1)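 Normal male Sprague-Dawley rats (n = 3) received 30 μCi of the 18F tracer iv per rat and were sacrificed at 30 min. Organs removed, weighed and gamma counted. Striatum, hippocampus, cerebellum, cortex and hypothalamus dissected and counted separately. %dose/g calculated against diluted aliquots of the injected dose; mean ± S.D. of 3 rats.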

[3] = test system: Muscle tissue; experiment: Biodistribution in Sprague-Dawley rat muscle at 30 uCi, iv measured after 30 mins by gamma counting; type: ADME, organism-based; conditions: in vivo, 0.5 h; method in brief: as §1
[4] = test system: Blood; experiment: Biodistribution in Sprague-Dawley rat blood at 30 uCi, iv measured after 30 mins by gamma counting; type: ADME, organism-based; conditions: in vivo, 0.5 h; method in brief: as §1
[5] = test system: Cerebellum; experiment: Biodistribution in Sprague-Dawley rat cerebellum at 30 uCi, iv measured after 30 mins by gamma counting; type: ADME, organism-based; conditions: in vivo, 0.5 h; method in brief: as §1
[6] = test system: Liver; experiment: Biodistribution in Sprague-Dawley rat liver at 30 uCi, iv measured after 30 mins by gamma counting; type: ADME, organism-based; conditions: in vivo, 0.5 h; method in brief: as §1
[7] = test system: Lung; experiment: Biodistribution in Sprague-Dawley rat lung at 30 uCi, iv measured after 30 mins by gamma counting; type: ADME, organism-based; conditions: in vivo, 0.5 h; method in brief: as §1
[8] = 1-Octanol-sodium phosphate buffer partition coefficient, log P of the compound at pH 7.4 after 4 mins; type: physicochemical
Method in brief: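 Radiolabelled compound added to 3 g 1-octanol and 3 g NaH2PO4 buffer, pH 7.4. Mixture vortexed 1 min and centrifuged 3 min. Octanol layer removed and partition repeated two more times. log P taken from the ratio of counts/mL in octanol vs buffer after the third partition.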

[9] = test system: Brain; experiment: Biodistribution in Sprague-Dawley rat brain at 30 uCi, iv measured after 30 mins by gamma counting; type: ADME, organism-based; conditions: in vivo, 0.5 h; method in brief: as §1
[10] = test system: Hypothalamus; experiment: Biodistribution in Sprague-Dawley rat hypothalamus at 30 uCi, iv measured after 30 mins by gamma counting; type: ADME, organism-based; conditions: in vivo, 0.5 h; method in brief: as §1
[11] = test system: Nucleic Acid; experiment: Ratio of drug uptake in hippocampus to cerebellum of Sprague-Dawley rat at 30 uCi, iv measured after 30 mins by gamma counting; type: ADME, organism-based; conditions: in vivo, 0.5 h
Method in brief: (§2)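 Male Sprague-Dawley rats (n = 3) received 30 μCi of the 18F tracer iv and were dissected at 30 min. Brain regions gamma counted as %dose/g against injected-dose aliquots. Regional uptake expressed as a ratio to cerebellum uptake.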

[12] = test system: Kidney; experiment: Biodistribution in Sprague-Dawley rat kidney at 30 uCi, iv measured after 30 mins by gamma counting; type: ADME, organism-based; conditions: in vivo, 0.5 h; method in brief: as §1
[13] = test system: Striatum; experiment: Biodistribution in Sprague-Dawley rat striatum at 30 uCi, iv measured after 30 mins by gamma counting; type: ADME, organism-based; conditions: in vivo, 0.5 h; method in brief: as §1
[14] = test system: Nucleic Acid; experiment: Ratio of drug uptake in striatum to cerebellum of Sprague-Dawley rat at 30 uCi, iv measured after 30 mins by gamma counting; type: ADME, organism-based; conditions: in vivo, 0.5 h; method in brief: as §2
[15] = test system: Cortex; experiment: Biodistribution in Sprague-Dawley rat cortex at 30 uCi, iv measured after 30 mins by gamma counting; type: ADME, organism-based; conditions: in vivo, 0.5 h; method in brief: as §1
[16] = test system: Hippocampus; experiment: Biodistribution in Sprague-Dawley rat hippocampus at 30 uCi, iv measured after 30 mins by gamma counting; type: ADME, organism-based; conditions: in vivo, 0.5 h; method in brief: as §1
[17] = test system: Heart; experiment: Biodistribution in Sprague-Dawley rat heart at 30 uCi, iv measured after 30 mins by gamma counting; type: ADME, organism-based; conditions: in vivo, 0.5 h; method in brief: as §1
[18] = biological target: T1, Sodium-dependent dopamine transporter; experiment: Binding affinity to DAT

T1 sequence (Q01959 whole entry): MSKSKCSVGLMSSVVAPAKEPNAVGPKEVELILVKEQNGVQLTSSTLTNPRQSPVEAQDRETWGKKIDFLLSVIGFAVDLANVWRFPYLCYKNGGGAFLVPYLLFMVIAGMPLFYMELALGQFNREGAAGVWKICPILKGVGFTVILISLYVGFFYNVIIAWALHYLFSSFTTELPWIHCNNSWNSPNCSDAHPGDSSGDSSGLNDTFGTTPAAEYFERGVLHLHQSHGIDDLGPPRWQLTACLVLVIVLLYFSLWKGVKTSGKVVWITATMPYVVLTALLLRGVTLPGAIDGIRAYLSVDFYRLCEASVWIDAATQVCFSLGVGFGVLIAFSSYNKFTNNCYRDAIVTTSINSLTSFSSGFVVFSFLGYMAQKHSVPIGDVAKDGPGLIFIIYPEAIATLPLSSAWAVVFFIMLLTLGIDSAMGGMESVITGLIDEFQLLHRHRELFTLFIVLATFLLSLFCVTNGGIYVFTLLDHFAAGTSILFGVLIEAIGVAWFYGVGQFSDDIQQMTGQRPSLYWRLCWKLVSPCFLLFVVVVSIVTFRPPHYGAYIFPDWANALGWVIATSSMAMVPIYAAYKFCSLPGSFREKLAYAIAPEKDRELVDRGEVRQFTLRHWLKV

`CN(CC[18F])C[C@H]1[C@@H](c2ccc(Cl)cc2)C[C@@H]2CC[C@H]1N2C` showed a Ki [1] of 3.79 nM, a Drug uptake [2] of 0.43 % ID/g and a Drug uptake [3] of 0.27 % ID/g. For the same compound, the Drug uptake [4] was 0.1 % ID/g, the Drug uptake [5] was 0.65 % ID/g and the Drug uptake [6] was 3.01 % ID/g. For the same compound, the Drug uptake [7] was 5.93 % ID/g, the logD at 4 min [8] was 1.52 and the Drug uptake [9] was 0.72 % ID/g. It also gave a Drug uptake [10] of 0.82 % ID/g, a Ratio [11] of 1.21 and a Drug uptake [12] of 3.65 % ID/g. It also gave a Drug uptake [13] of 1.07 % ID/g, a Ratio [14] of 1.63 and a Drug uptake [15] of 0.91 % ID/g. The Drug uptake [16] was 0.79 % ID/g and the Drug uptake [17] was 0.8 % ID/g.

Work on `CN(CCC[18F])C[C@H]1[C@@H](c2ccc(Cl)cc2)C[C@@H]2CC[C@H]1N2C` yielded a Ki [1] of 2.64 nM, a Drug uptake [2] of 0.5 % ID/g and a Drug uptake [3] of 0.22 % ID/g. It also gave a Drug uptake [4] of 0.1 % ID/g, a Drug uptake [5] of 0.66 % ID/g and a Drug uptake [6] of 2.08 % ID/g. For the same compound, the Drug uptake [7] was 11.5 % ID/g, the logD at 4 min [8] was 1.72 and the Drug uptake [9] was 0.52 % ID/g. For the same compound, the Drug uptake [10] was 0.63 % ID/g, the Ratio [11] was 0.8 and the Drug uptake [12] was 4.63 % ID/g. The Drug uptake [13] was 0.63 % ID/g, the Ratio [14] was 0.94 and the Drug uptake [15] was 0.68 % ID/g. It also gave a Drug uptake [16] of 0.54 % ID/g and a Drug uptake [17] of 1.56 % ID/g.

In the case of `CN(CCOCC[18F])C[C@H]1[C@@H](c2ccc(Cl)cc2)C[C@@H]2CC[C@H]1N2C`, the Ki [1] is reported as 4.63 nM.

`CN(C)C(=O)[C@H]1[C@@H](c2ccc(Cl)cc2)C[C@@H]2CC[C@H]1N2CC[18F]` gave a Ki [1] of 699 nM and a logD at 4 min [8] of -0.11.

For `CN(C)C(=O)[C@H]1[C@@H](c2ccc(Cl)cc2)C[C@@H]2CC[C@H]1N2CCC[18F]`, the Ki [1] was 135 nM and the logD at 4 min [8] was -0.07.

`CN(C)C[C@H]1[C@@H](c2ccc(Cl)cc2)C[C@@H]2CC[C@H]1N2CC[18F]` gave a Ki [1] of 18.3 nM and a logD at 4 min [8] of 1.88.

`CN(C)C[C@H]1[C@@H](c2ccc(Cl)cc2)C[C@@H]2CC[C@H]1N2CCC[18F]` gave a Ki [1] of 26.9 nM, a Drug uptake [2] of 1.04 % ID/g and a Drug uptake [3] of 0.3 % ID/g. It also gave a Drug uptake [4] of 0.14 % ID/g, a Drug uptake [5] of 0.44 % ID/g and a Drug uptake [6] of 0.86 % ID/g. It also gave a Drug uptake [7] of 5.58 % ID/g, a logD at 4 min [8] of 1.98 and a Drug uptake [9] of 0.39 % ID/g. For the same compound, the Drug uptake [10] was 0.43 % ID/g, the Ratio [11] was 0.99 and the Drug uptake [12] was 2.08 % ID/g. For the same compound, the Drug uptake [13] was 0.49 % ID/g, the Ratio [14] was 1.1 and the Drug uptake [15] was 0.52 % ID/g. It also gave a Drug uptake [16] of 0.44 % ID/g and a Drug uptake [17] of 0.57 % ID/g.

In the case of `COC(=O)[C@H]1[C@@H](c2ccc(Cl)cc2)C[C@@H]2CC[C@H]1N2C/C=C/[125I]`, the Kd [18] is reported as 1.2 nM.

`Cc1ccc([C@H]2C[C@@H]3CC[C@H]([C@H]2C(=O)OCC[18F])N3C/C=C/I)cc1` showed a Ki [18] of 12 nM.
